ChEMBL document CHEMBL4004836, “Design, synthesis and anticancer properties of IsoCombretaQuinolines as potent tubulin assembly inhibitors” (Eur J Med Chem, 2017)
pIC50: −log10 of the molar value. Calls of active or inactive are those of the source. No cut-off for these calls is given here.

Assays:
[1] = Cytotoxicity against human U87 cells assessed as decrease in cell growth after 72 hrs by resazurin dye-based fluorimetric method; type: functional, U-87MG ATCC; details: U-87 MG
Summary of the method: (§1)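 Lines grown in RPMI 1640 with 10% FCS and 1% glutamine, 37 °C, 5% CO2. K562R is a doxorubicin-resistant K562 line. Seeded 5 × 10^3 cells/well, compound in DMSO (<0.1%) added after 24 h, then 72 h exposure. Resazurin for 2 h, fluorescence ex 560/em 590 nm. IC50 from 50% fluorescence drop versus untreated cells. Triplicate, averaged.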

Ovis aries = species on record: Ovis aries; assay: Inhibition of sheep brain tubulin assembly at 100 uM by DAPI staining-based fluorimetric method relative to control
Summary of the method: (§2)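 Sheep brain tubulin purified by two assembly-disassembly cycles, about 2-3 mg/mL in 0.1 M MES, 0.5 mM MgCl2, 1 mM EGTA, 1 mM GTP, pH 6.6. Assembly followed by DAPI fluorescence at 37 °C. IC50 = concentration halving maximum assembly rate versus no compound. Single-point values given as % inhibition at 100 µM. Mean of three experiments.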

A549 [2] = assay: Cytotoxicity against human A549 cells assessed as decrease in cell growth after 72 hrs by resazurin dye-based fluorimetric method; type: functional; details: A549, 72 h
Summary of the method: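 A549 grown in DMEM (4.5 g/L glucose, 10% FCS, 1% glutamine), 37 °C, 5% CO2. Seeded 5 × 10^3 cells/well, compound in DMSO (<0.1%) added after 24 h, 72 h exposure. Resazurin (CellTiter-Blue) for 2 h, fluorescence ex 560/em 590 nm. IC50 = concentration halving fluorescence versus untreated cells. Triplicate; mean of three experiments.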

K562 = assay: Cytotoxicity against human K562 cells assessed as decrease in cell growth after 72 hrs by resazurin dye-based fluorimetric method; type: functional; details: K562, 72 h; summary of the method: as §1
HCT-116 = assay: Cytotoxicity against human HCT116 cells assessed as decrease in cell growth after 72 hrs by resazurin dye-based fluorimetric method; type: functional; details: HCT-116, 72 h; summary of the method: as §1
K-562R = assay: Cytotoxicity against human K562R cells assessed as decrease in cell growth after 72 hrs by resazurin dye-based fluorimetric method; type: functional; summary of the method: as §1
[3] = Inhibition of sheep brain tubulin assembly by DAPI staining-based fluorimetric method; design: species or system Ovis aries; summary of the method: as §2
A549 [4] = assay: Induction of microtubule network fragmentation in human A549 cells after 24 hrs by DAPI staining-based inverted microscopic method; type: cell-based
Summary of the method: (§3)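 A549 cells on chamber slides, 24 h with or without compound. Fixed in 2% paraformaldehyde for 30 min, permeabilized with 0.25% Triton X-100, blocked with 1% BSA/10% goat serum. Mouse anti-β-tubulin overnight at 4 °C, then Alexa 647 secondary with Hoechst 33258 for 2 h, Alexa 488 phalloidin for F-actin. Imaged by inverted microscope, 60X oil objective.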

A549 [5] = assay: Cell cycle arrest in human A549 cells assessed as accumulation at G2/M phase at 10 nM after 24 hrs by propidium iodide staining-based flow cytometric method; type: functional
Summary of the method: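 Exponentially growing A549 cells exposed for 24 h to 0.5, 1, 5 or 10 nM, with DMSO alone as control. DNA content read by propidium iodide staining and flow cytometry to give the cell-cycle profile.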

A549 [6] = assay: Disruption of microtubule network organization in human A549 cells assessed as decrease in mitotic spindle formation after 24 hrs by DAPI staining-based inverted microscopic method; type: cell-based; summary of the method: as §3

Row | SMILES | inhibition (Ovis aries) [%] | pIC50 [3] | pIC50 [1] | pIC50 (A549 [2]) | pIC50 (K562) | pIC50 (HCT-116) | pIC50 (K-562R) | Activity (A549 [4]) | Activity (A549 [5]) | Activity (A549 [6])
1 | C=C(c1ccc(OC)cc1)c1cc(C(=O)O)nc2ccccc12 | 29 |  | 7.12 |  |  |  |  |  |  | 
2 | C=C(c1ccc(OC)c(F)c1)c1cc(C)nc2ccccc12 |  | 5.66 | 8.40 | 8.02 | 8.30 | 8.02 | 8.62 |  |  | 
3 | COc1ccc(C(=CC#N)c2cc(C)nc3ccccc23)cc1 |  | 5.72 | 9.60 | 7.10 | 7.77 | 7.88 | 8.18 |  |  | 
4 | C=C(c1ccc(OC)c(O)c1)c1nc(C)nc2ccccc12 |  | 6.22 | 8.21 |  |  |  |  |  |  | 
5 | C=C(c1ccc(OC)c(O)c1)c1cc(C)nc2ccccc12 |  | 5.41 | 8.82 | 9.40 | 8.74 | 9.05 | 8.62 | Dose-dependent effect | Active | Dose-dependent effect
6 | C=C(c1ccc(OC)cc1)c1nc(C)nc2ccccc12 |  |  | 7.40 |  |  |  |  |  |  | 
7 | C=C(c1ccc(OC)cc1)c1cc(C(F)(F)F)nc2ccccc12 |  |  | 7.66 |  |  |  |  |  |  | 
8 | C=C(c1ccc(OC)c(O)c1)c1cc(OC)c(OC)c(OC)c1 |  | 5.70 | 8.11 | 8.09 | 9.10 |  | 8.96 |  |  | 
9 | C=C(c1ccc(OC)cc1)c1cc(C(=O)OC)nc2ccccc12 |  | 5.41 | 8.64 |  | 7.06 | 6.80 | 7.74 |  |  | 
10 | C=C(c1ccc(OC)cc1)c1nc2ccccc2nc1C | 24 |  | 6.16 |  |  |  |  |  |  | 
11 | COc1ccc(C(=O)c2cc(C)nc3ccccc23)cc1 |  | 5.14 | 7.60 |  | 6.86 | 6.89 | 7.28 |  |  | 

Further lines, with some results ahead:

Row | inhibition (Ovis aries) [%] | pIC50 [3] | SMILES | pIC50 [1] | pIC50 (A549 [2]) | pIC50 (K562) | pIC50 (HCT-116) | pIC50 (K-562R) | Activity (A549 [4]) | Activity (A549 [5]) | Activity (A549 [6])
12 | 53 |  | C=C(c1ccc(OC)cc1)c1nc(C)cc2ccccc12 | 6.52 |  |  |  |  |  |  | 
13 |  | 4.77 | C=C(c1ccc(OC)cc1)c1cc(C)cc2ccccc12 | 6.85 |  |  |  |  |  |  | 
14 |  | 4.62 | C=C(c1ccc(OC)cc1)c1cc(C(N)=O)nc2ccccc12 | 6.62 |  |  |  |  |  |  | 
15 |  | 4.84 | C=C(c1ccc(OC)cc1)c1cc(CO)nc2ccccc12 | 6.41 |  |  |  |  |  |  | 
16 |  | 5.96 | C=C(c1ccc(OC)cc1)c1cc(C)nc2ccccc12 | 7.68 | 7.73 | 7.77 | 8.52 | 9.15 |  |  | 
17 |  | 5.96 | C=C(c1ccc(OC)cc1)c1cc(C#N)nc2ccccc12 | 9.00 | 7.30 | 8.05 | 8.80 | 9.05 |  |  | 
